Sampled rows, rich in hits. Any-hit rate of the full collection: about 2%.
HSP90 refold inh – HSP90 refolding inhibition in rabbit reticulocyte lysate. inhibition, % at 5.6 µM. 290,000 compounds, 0.91% hits. luciferase refolding luminescence, 3 h;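 active = inhibition above the screen-wide mean plus 3 SD, computed separately per campaign, cut at about 16% in these data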;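 note: 0% = DMSO wells and 100% = 60 µM geldanamycin wells; inhibitors lower the luminescence because luciferase stays unfolded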
FLuc inh counter – inhibits firefly luciferase, flagging false hits in luciferase inhibition screens | ATPLite firefly luciferase biochemical luminescence, 10 min | inhibition, % at 10 µM | 200,000 compounds, 1.5% hits;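 active = inhibition above about 50% when tested at 10 µM, limit read from the data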
Target sequence (P08659 whole entry, looked up): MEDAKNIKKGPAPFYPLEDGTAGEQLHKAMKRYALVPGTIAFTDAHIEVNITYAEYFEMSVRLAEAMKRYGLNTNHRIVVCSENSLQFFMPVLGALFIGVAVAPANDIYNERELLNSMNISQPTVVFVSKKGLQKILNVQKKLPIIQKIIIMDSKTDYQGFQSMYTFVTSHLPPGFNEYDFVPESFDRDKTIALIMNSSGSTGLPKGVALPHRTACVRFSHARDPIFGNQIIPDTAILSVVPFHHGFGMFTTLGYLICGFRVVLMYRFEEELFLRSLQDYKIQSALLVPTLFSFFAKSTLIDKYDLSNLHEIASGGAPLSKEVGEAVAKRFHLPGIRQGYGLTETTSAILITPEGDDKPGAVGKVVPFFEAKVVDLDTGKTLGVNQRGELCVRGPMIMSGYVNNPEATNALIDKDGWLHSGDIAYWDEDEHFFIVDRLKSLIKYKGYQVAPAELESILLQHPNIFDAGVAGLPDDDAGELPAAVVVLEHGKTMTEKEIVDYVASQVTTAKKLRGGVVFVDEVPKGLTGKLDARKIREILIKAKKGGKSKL
PPC-1+TRAIL kill – compounds killing PPC-1 cancer cells with TRAIL present (potentiator screen, no TRAIL-free arm). PPC-1 cells + TRAIL, ATPLite viability luminescence. cell killing (% activity), % at 4 µM or 5 µM. 220,000 compounds, 0.41% hits. AID 1443;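 active = cell killing above 50% in the first pass at 4 µM, then a duplicate retest at 5 µM averaging 50% or more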;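 note: plate controls were cells with TRAIL plus DMSO for no effect and medium-only wells lacking cells for full effect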
FLuc act counter – affects firefly luciferase, flagging false hits in luciferase stimulation screens; 200,000 tested, under 10 active; activation factor at 10 µM; ATPlite luciferase biochemical, luminescence, 10 min; 0 = ATP-free wells, 1 = DMSO control; AID 1027;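 active = luciferase activation factor, scaled between plate controls, of at least 2 with compound at 10 µM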
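Assay system: Luciferase/luciferin reagent mix; Medium: PBS as buffer for the ATP substrate; Dosing: test compounds dosed from 2 mM stocks in 100% DMSO; Times: 10 min, room temperature; Signal: luminescence from luciferase reaction; Read-out: luciferase activation; Controls: No-ATP low control, compound-free enzyme-plus-ATP high control.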
C8 TRAIL sens – caspase-8 TRAIL sensitization; NB7+C8 cells + TRAIL, ATPlite viability luminescence; inhibition (viability loss, TRAIL sensitization), % at 10 µM; 360,000 compounds, 1% hits; AID 624354;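 active = compounds causing at least 50% loss of cell viability in the single-dose screen, relative to plate controls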
PPC1 cytotox – PPC-1 cell cytotoxicity | shares compounds with PPC-1+TRAIL kill | PPC-1 viability, ATPlite luminescence, overnight | cytotoxicity, % at 5 µM | 1,200 compounds, 50% hits | AID 1447;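 active = reconfirmed compounds whose average cytotoxicity reaches 50% or more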;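 note: 0% = DMSO-treated cells and 100% = wells holding medium but no cells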
* marks the source's active call; other numbers are inactive results.

`O=C(Nc1ccc2c(c1)OCO2)N1CCN(Cc2ccco2)CC1` gave HSP90 refold inh 3.7, FLuc inh counter 91.5*, PPC-1+TRAIL kill 76.3*, FLuc act counter 0.1, C8 TRAIL sens 72.7* and PPC1 cytotox 73.8*.
`CCC(c1nc2ccccc2[nH]1)n1c(-c2ccc3ccccc3c2)nc2ccccc21` (centres undefined) gave C8 TRAIL sens -1.5.
`COc1ccc(C(=O)C2CCCN(C(=O)CCc3scnc3C)C2)c(C)c1` (centres undefined) gave HSP90 refold inh 2.3, FLuc inh counter -1.6, PPC-1+TRAIL kill -14.1, FLuc act counter 1 and C8 TRAIL sens -2.4.
For Cc1ccc2cc(C=O)c(Cl)nc2c1 the results were HSP90 refold inh -3.1, FLuc inh counter 0.9, PPC-1+TRAIL kill 13.7, FLuc act counter 1 and C8 TRAIL sens -7.1.
CC1(C(=O)NS(=O)(=O)c2ccc(Cl)s2)CCN1C(=O)C1(c2ccc(Cl)cc2)CCC1 (centres undefined) was read as C8 TRAIL sens -21.4.
ClCc1ncc(-c2ccc(Cl)cc2)o1 was read as HSP90 refold inh 2.0, FLuc inh counter -7.0, PPC-1+TRAIL kill 18.0, FLuc act counter 1.1, C8 TRAIL sens 0.8 and PPC1 cytotox 17.1.
For CCN(CC)S(=O)(=O)c1cccc(C(=O)Nc2ccccc2C(=O)N2CCOCC2)c1 the results were HSP90 refold inh -0.3, FLuc inh counter 2.7, PPC-1+TRAIL kill 5.2, FLuc act counter 1, C8 TRAIL sens -8.7 and PPC1 cytotox -4.2.
Cc1cc(C(=O)NNc2ccc(C(C)C)cc2)n(C(C)(C)C)n1 was read as HSP90 refold inh -0.6, PPC-1+TRAIL kill -12.2 and C8 TRAIL sens -7.9.
For Cc1cc(C(=O)CSc2cccc[n+]2[O-])c(C)n1-c1ccc(Br)cc1 the results were HSP90 refold inh -2.6, FLuc inh counter 7.7, PPC-1+TRAIL kill 6.7 and FLuc act counter 0.9.
COc1cc(/C=C/c2cc(C(=O)O)c3ccccc3n2)ccc1OC(F)F was read as HSP90 refold inh 0.4, PPC-1+TRAIL kill 79.7*, C8 TRAIL sens 82.6* and PPC1 cytotox 79.0*.
O=C(Nc1nonc1NC(=O)C1CCCCC1)C1CCCCC1 was read as HSP90 refold inh 1.8, FLuc inh counter -4.8, PPC-1+TRAIL kill 1.4, FLuc act counter 1, C8 TRAIL sens -3.3 and PPC1 cytotox 3.4.
`Cc1ccc2[nH]c(-c3ccccc3)cc(=O)c2c1` gave HSP90 refold inh 3.7, FLuc inh counter 85.7*, PPC-1+TRAIL kill 69.0*, FLuc act counter 0.1, C8 TRAIL sens 52.5* and PPC1 cytotox 67.7*.
Screening C=CCn1c(-c2ccc(OC)cc2)nc2nc3ccccc3nc21 returned HSP90 refold inh 1.5, FLuc inh counter 5.5, PPC-1+TRAIL kill -7.5, FLuc act counter 0.9, C8 TRAIL sens 27.1 and PPC1 cytotox 2.3.
For O=C(Nc1ccccc1C(=O)N1CCCC1)c1cccc(S(=O)(=O)N2CCCCC2)c1 the results were HSP90 refold inh 1.7, FLuc inh counter -5.8, PPC-1+TRAIL kill -21.4, FLuc act counter 1.1, C8 TRAIL sens -4.2 and PPC1 cytotox -14.7.
For COc1ccc(-c2cc(=O)c3cc(OC)ccc3o2)cc1 the results were HSP90 refold inh 2.1, FLuc inh counter 78.5*, PPC-1+TRAIL kill 66.2*, FLuc act counter 0.2, C8 TRAIL sens 65.6* and PPC1 cytotox 68.2*.
Screening CCC(CC)Nc1ccc(C(CC(N)=O)NC(=O)Cc2cccc3ccccc23)cc1[N+](=O)[O-] (centres undefined) returned HSP90 refold inh -3.8 and C8 TRAIL sens -0.3.
`COc1ccc(OC)c(NC(=O)NC2CCCc3ccccc32)c1` (centres undefined) gave HSP90 refold inh 5.9 and C8 TRAIL sens 14.3.
`COc1ccc(NC(=O)Nc2ccc(Cc3ccncc3)cc2)cc1OC` gave HSP90 refold inh 0.3, FLuc inh counter 2.4, PPC-1+TRAIL kill 10.7, FLuc act counter 1 and C8 TRAIL sens -5.0.
For O=C1C=C(Nc2ccccc2O)c2ccccc2C1=O the results were HSP90 refold inh 4.1, FLuc inh counter 2.9, PPC-1+TRAIL kill 34.3, FLuc act counter 1 and C8 TRAIL sens 47.9.
`COc1ccc2nc(Cl)c(/C=N/Nc3ccccn3)cc2c1` gave HSP90 refold inh 0.4, FLuc inh counter 79.2*, PPC-1+TRAIL kill 66.5*, FLuc act counter 0.2, C8 TRAIL sens 66.8* and PPC1 cytotox 65.4*.
`COc1ccc(N(CC(=O)NC2CC2)S(=O)(=O)c2ccccc2)cc1` gave HSP90 refold inh -3.9 and C8 TRAIL sens 8.1.
`COc1cc(/C=N/N=C(N)N)ccc1OCc1ccc(Cl)cc1` gave HSP90 refold inh 4.6, FLuc inh counter 16.7, PPC-1+TRAIL kill 12.4, FLuc act counter 0.8 and C8 TRAIL sens 36.3.
Screening CC1CCN(C(=O)c2ccccc2NC(=O)c2cccc(S(=O)(=O)N3CCOCC3)c2)CC1 returned HSP90 refold inh 0.9, FLuc inh counter -1.9, PPC-1+TRAIL kill 21.2, FLuc act counter 1 and C8 TRAIL sens 4.9.
Cc1ccnc(Nc2nc(-c3ccc(O)cc3O)cs2)c1 was read as HSP90 refold inh 3.7 and C8 TRAIL sens -1.7.
`CCC(CO)Nc1ncnc2c1cnn2-c1ccc(OC)cc1` (centres undefined) gave HSP90 refold inh 8.4, FLuc inh counter 45.2, PPC-1+TRAIL kill 20.3, FLuc act counter 0.5 and C8 TRAIL sens 33.1.
For O=C(O)c1ccc2nc(C(F)(F)F)[nH]c2c1 the results were HSP90 refold inh 4.3, FLuc inh counter -1.6, PPC-1+TRAIL kill -5.3, FLuc act counter 1 and C8 TRAIL sens -4.8.
O=C(O)c1cc(/C=C/c2ccc(N3CCOCC3)cc2)nc2ccccc12 was read as HSP90 refold inh 11.7, FLuc inh counter 97.0*, PPC-1+TRAIL kill 89.6*, FLuc act counter 0, C8 TRAIL sens 87.2* and PPC1 cytotox 91.2*.
COc1ccccc1-c1nnc(NC(=O)CSc2nncn2C)s1 was read as HSP90 refold inh -0.2, FLuc inh counter 93.8*, PPC-1+TRAIL kill 76.8*, FLuc act counter 0.1, C8 TRAIL sens 83.4* and PPC1 cytotox 68.4*.
N#CCc1c(C#N)c(N)nc(N2CCN(Cc3ccc4c(c3)OCO4)CC2)c1C#N was read as HSP90 refold inh 4.9, FLuc inh counter 0.4, PPC-1+TRAIL kill -8.4, FLuc act counter 1, C8 TRAIL sens -11.6 and PPC1 cytotox -0.7.
`Clc1ccccc1CSc1nc2ccncc2[nH]1` gave HSP90 refold inh 3.3, FLuc inh counter 90.4*, PPC-1+TRAIL kill 74.7*, FLuc act counter 0.1, C8 TRAIL sens 76.2* and PPC1 cytotox 75.6*.
`CCOc1cc(/C=N/Nc2nn3cnnc3c3ccccc23)ccc1O` gave HSP90 refold inh 0.7, PPC-1+TRAIL kill 56.1*, C8 TRAIL sens 73.5* and PPC1 cytotox 58.7*.
For COc1ccc(OC)c(C(=O)/C=C/c2ccccc2C(F)(F)F)c1 the results were HSP90 refold inh 2.9, FLuc inh counter -1.0, PPC-1+TRAIL kill -5.0, FLuc act counter 1, C8 TRAIL sens 23.5 and PPC1 cytotox -1.7.

Source: PubChem
